Compound activity as filed in PubChem BioAssay.
T cell modulator: modulators of CD8 T cell-vesicle binding, primary screen, mouse 2C CD8+ T cells, flow cytometry | 330,000 compounds, 0.068% hits | 2C CD8+ T cell-vesicle binding; active compounds read low | AID 2052, 2009 | response (vesicle binding), % at 7 µM;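 active means response, share of CD8 T cells binding vesicles, and their 90th percentile fluorescence all below set limits, cut at about 80% in these data, passing the limit was not always enough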;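 further: values below 100% mean blocked vesicle binding to the CD8+ T cells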
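Assay system – 2C mouse CD8+ T cells · Also added – QL9-loaded Drosophila micro-vesicles · Timing – Cell–vesicle co-incubation 1.5 h at 37 °C, staining 20 min on ice · Signal – flow cytometry of vesicle-bound cells · Measure – percent CD8+ FL2 mean versus row control · Controls – Peptide-free naked vesicles (low) and QL9 vesicles with 0.7% DMSO vehicle (high)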
CHT allo act: CHT positive allosteric modulators, primary screen, cell-based, membrane potential dye, choline EC20; B-score at 10 µM; AID 488977, 2010; High affinity choline transporter 1 (Homo sapiens), Q9GZV3; CHT-expressing cells; active compounds read high; LV-AA mutant CHT in HEK293 cells; 310,000 compounds, 0.49% hits;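 active means initial fluorescence not abnormally high and integrated response B-score, plate-corrected, over 3 SD above library mean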
pCIP destab: p/CIP-EGFP fusion destabilizers, primary screen, fluorescence, F442A cells; Q05BA5; 16 h; decrease of EGFP signal, % at 10 µM; 290,000 compounds, 0.01% hits;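 active means EGFP signal decrease of at least 30% at 10 µM or well 3 SD below plate mean, unless failing retest; inactive means the rest, including hits failing retest or dose response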
CHT block: inhibitors of human choline transporter CHT; B-score at 10 µM; CHT-expressing cells, membrane potential dye, choline response; active compounds read low; High affinity choline transporter 1 (Homo sapiens), Q9GZV3; 310,000 compounds, 0.86% hits; AID 488975, 2010;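 active means B-score over 3 SD under the library average, and starting fluorescence ratio not unusually high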;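 further: choline stimulus applied at its EC90 after an EC20 pre-addition; B-score computed on integrated fluorescence ratio after choline addition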
GPR7 antag: GPR7 receptor antagonists, primary screen, cell-based, fluorescence, single concentration. Neuropeptides B/W receptor type 1 (Homo sapiens), P48145. GPR7-expressing cells, fluorescence antagonist assay. inhibition, % at 4.4 µM. 290,000 compounds, 1.1% hits; in the data active means inhibition above about 16%, passing the limit was not always enough;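 further: cells stimulated with the agonist NPW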
Pemphigus Ab inh: inhibitors of pemphigus antibody binding to DSG3, primary screen, biochemical, bead-based, flow cytometry, scFv-GFP | DSG3-coupled beads, scFv-anti-DSG3-GFP binding; active compounds read low | Desmoglein-3 (Homo sapiens), P32926 | binding (percent of control), % at 10 µM | 310,000 compounds, 0.48% hits;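 active means binding more than 3 SD below its plate's average and above zero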;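 further: hits lower antibody fragment binding to DSG3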
Target sequence (P32926 whole entry, looked up, the tested form may be a part): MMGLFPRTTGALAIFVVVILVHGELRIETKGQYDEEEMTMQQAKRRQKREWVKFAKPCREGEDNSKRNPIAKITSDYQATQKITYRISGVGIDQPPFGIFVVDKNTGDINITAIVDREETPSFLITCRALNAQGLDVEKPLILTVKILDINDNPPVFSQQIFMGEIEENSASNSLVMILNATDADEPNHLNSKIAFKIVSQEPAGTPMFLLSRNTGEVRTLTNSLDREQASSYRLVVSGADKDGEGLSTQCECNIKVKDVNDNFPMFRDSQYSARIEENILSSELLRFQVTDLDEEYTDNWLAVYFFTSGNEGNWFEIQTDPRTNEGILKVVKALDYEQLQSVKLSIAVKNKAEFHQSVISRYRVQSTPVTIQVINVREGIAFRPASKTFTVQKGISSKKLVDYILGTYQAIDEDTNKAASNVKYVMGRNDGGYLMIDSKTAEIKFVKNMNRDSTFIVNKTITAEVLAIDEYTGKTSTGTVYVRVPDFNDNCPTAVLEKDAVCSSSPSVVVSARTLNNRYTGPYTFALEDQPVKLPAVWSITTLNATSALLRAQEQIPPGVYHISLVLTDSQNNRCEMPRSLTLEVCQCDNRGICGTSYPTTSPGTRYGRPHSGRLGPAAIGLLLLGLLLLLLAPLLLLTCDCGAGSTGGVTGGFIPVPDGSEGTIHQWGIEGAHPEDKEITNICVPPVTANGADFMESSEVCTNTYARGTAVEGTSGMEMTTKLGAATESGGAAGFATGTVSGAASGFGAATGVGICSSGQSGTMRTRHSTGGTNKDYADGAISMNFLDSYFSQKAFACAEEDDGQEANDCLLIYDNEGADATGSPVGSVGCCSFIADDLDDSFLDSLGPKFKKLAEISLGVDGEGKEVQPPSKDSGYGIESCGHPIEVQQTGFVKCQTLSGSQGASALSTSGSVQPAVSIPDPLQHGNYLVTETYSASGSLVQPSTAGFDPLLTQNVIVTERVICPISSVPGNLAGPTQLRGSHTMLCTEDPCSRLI
GPR7 antag cf: GPR7 receptor antagonists, confirmation, cell-based, fluorescence, single concentration; 2,400 compounds, 52% hits; shares compounds with GPR7 antag; inhibition, % at 4.4 µM; GPR7-expressing cells, calcium fluorescence antagonist mode; AID 1952, 2009; in the data active means inhibition above about 24%;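 further: stimulated with the GPR7 agonist NPW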
MCHR1 antagonist: MCHR1 antagonists in cells, counter-screen for GPR7 antagonist project, cell-based, fluorescence, human; shares compounds with GPR7 antag; MCHR1-expressing cells, fluorescence antagonist assay; inhibition, % at 4.4 µM; 2,400 compounds, 62% hits; AID 2148, 2009; in the data active means inhibition above about 22%
CHT inh conf: CHT inhibitors, confirmation, cell-based, membrane potential dye, duplicate | shares compounds with CHT block | CHT-expressing cells, choline membrane potential dye; LV-to-AA substituted CHT, HEK293 cells | CHT activity remaining % of control (active compounds read low), % at 10 µM | 2,400 compounds, 70% hits | AID 493221, 2011;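 active means choline transporter activity left, mean of duplicates at 10 µM, below buffer-only control mean minus 3 SD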;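 further: depolarization triggered by choline at its EC90 following an EC20 pre-addition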
HEK293 MPD ctr: membrane potential effects in parental HEK293, counter-screen for CHT inhibitor project, cell-based, membrane potential dye; shares compounds with CHT block; choline response; active = decrease or increase beyond buffer ±3SD; membrane potential ratio readout (active if shifted either direction beyond buffer ±3SD; no single direction) at 10 µM; 2,400 compounds, 4% hits; AID 493222, 2011;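 further: parental cells lack the transporter so any hit is non-specific; ratio is peak minus trough fluorescence over baseline after EC90 choline challenge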
CHT activ conf: CHT activators, confirmation, cell-based, membrane potential dye, duplicate. CHT-expressing cells, membrane potential dye fluorescence (FDSS); % of choline EC20–EC90 response window; HEK293 expressing CHT LV-AA mutant; choline added at its EC20. 2,500 compounds, 91% hits. activation, % at 10 µM. shares compounds with CHT allo act;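 active means primary screen active, with duplicate mean activation above negative control mean plus 3 SD, cut at about 11% in these data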
HEK293 MP dye: membrane potential response in parental HEK293 cells, counter-screen for CHT activator project, cell-based, membrane potential dye; shares compounds with CHT allo act; membrane potential dye fluorescence (FDSS); measured after EC20 choline addition; ratio readout change at 10 µM, hits read low; 2,500 compounds, 62% hits; AID 623908, 2012;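 active means duplicate-averaged ratio beyond 3 SD from buffer wells, up or down, though filed actives are nearly all decreases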
Of the large screens only hits and unclear results are named; the others gave an inactive call (follow-up assays come after a bar, where shown). Sampled rows, rich in hits. Any-hit rate of the full collection: about 2.3%.

COC(=O)C1=C(C)N(Cc2ccccc2)C(=NCc2ccccc2)N[C@H]1c1cccc(F)c1	CHT allo act 16, GPR7 antag 51 | GPR7 antag cf 55 | MCHR1 antagonist 59 | CHT activ conf 40 | HEK293 MP dye inactive
N#Cc1nc(COc2ccc(F)cc2)oc1N1CCN(Cc2ccccc2)CC1	CHT allo act 7.7, GPR7 antag 35 | GPR7 antag cf 33 | MCHR1 antagonist 52 | CHT activ conf 31 | HEK293 MP dye inactive
O=C(C[n+]1cc(-c2ccc(Cl)c(Cl)c2)n2c1CCC2)OCc1ccccc1	none
O=C1CCN(CC2CCCCC2)C=C1C(=O)c1ccccc1	none (no result: T cell modulator, CHT allo act, pCIP destab, CHT block, GPR7 antag)
Cn1c(=O)[nH]c(=O)c2c1nc(SCC(=O)O)n2Cc1ccccc1	none
CCN(CC)c1ccc(NC(=O)c2ccccn2)cc1S(=O)(=O)Nc1ccccc1OC	none (no result: T cell modulator, CHT allo act, pCIP destab, CHT block, GPR7 antag)
CCCC(CCC)C(=O)Nc1ccc2c(c1)N(C(=O)CCN1CCN(C)CC1)c1ccccc1CC2	CHT allo act 6.8, GPR7 antag 28 | GPR7 antag cf 28 | MCHR1 antagonist inactive | CHT activ conf 19 | HEK293 MP dye inactive
O=C(Cn1nnc(-c2ccc(Cl)cc2)n1)NC(=O)NC1CCCC1	none (no result: T cell modulator, CHT allo act, pCIP destab, CHT block, GPR7 antag)
COc1ccc(C[C@H]2CN3C(=NC[C@@H]3Cc3ccccc3)N2CCNC(=O)CCC2CCCCC2)cc1	CHT allo act 9.6, GPR7 antag 37 | GPR7 antag cf 52 | MCHR1 antagonist 39 | CHT activ conf 20 | HEK293 MP dye inactive
COc1ccc(C(CCNC(C)c2ccccc2)c2ccc(F)cc2)cc1 (centres undefined)	GPR7 antag 40 | GPR7 antag cf 47 | MCHR1 antagonist 56 | CHT activ conf 44 | HEK293 MP dye inactive
CC(NC(=O)Cn1c(NCCO)nc2ccccc21)C1CC2CCC1C2 (centres undefined)	GPR7 antag 33 | GPR7 antag cf 27 | MCHR1 antagonist inactive | CHT activ conf 38 | HEK293 MP dye inactive
CCC(C)(C)n1nnnc1C(c1cc(OC)ccc1OC)N1CCN(Cc2ccccc2)CC1 (centres undefined)	CHT allo act 7.6, GPR7 antag 27 | GPR7 antag cf 31 | MCHR1 antagonist 43 | CHT activ conf 35 | HEK293 MP dye inactive
CCOc1ccc(-n2c(-c3ccc(OC)cc3)c[n+]3c2CCCCC3)cc1	CHT allo act 6.4, GPR7 antag 36 | GPR7 antag cf 55 | MCHR1 antagonist 49 | CHT activ conf 41 | HEK293 MP dye inactive
CC(C)(C)N(NC(=O)c1ccccc1)C(=O)c1cccc(C(=O)N(NC(=O)c2ccccc2)C(C)(C)C)c1	CHT allo act 8.5, GPR7 antag 42 | GPR7 antag cf 31 | MCHR1 antagonist 23 | CHT activ conf 35 | HEK293 MP dye inactive
CCC1=NN2C(=N)/C(=C/c3c(C)nn(-c4ccccc4)c3Cl)C(=O)N=C2S1	none (no result: Pemphigus Ab inh)
C=C1[C@H](C)CN[C@H]1CCO	none (no result: T cell modulator, CHT allo act, pCIP destab, CHT block, GPR7 antag)
CSc1cccc(NC(=O)CN(C2CCCCC2)S(C)(=O)=O)c1	CHT allo act 8.9, GPR7 antag 28 | GPR7 antag cf inactive | MCHR1 antagonist inactive | CHT activ conf 42 | HEK293 MP dye inactive
COCCNC(=O)C(c1cccs1)N(Cc1cccs1)C(=O)Cn1nnc2ccccc21 (centres undefined)	none (no result: Pemphigus Ab inh)
O=C(NC1CCCCC1)C(c1cccs1)N(Cc1cccs1)C(=O)c1cccs1 (centres undefined)	CHT allo act 9.2, GPR7 antag 32 | GPR7 antag cf 31 | MCHR1 antagonist 42 | CHT activ conf 30 | HEK293 MP dye inactive
CC(=O)NCCC(=O)Nc1ncc(S(=O)(=O)c2ccc([N+](=O)[O-])cc2)s1	none (no result: pCIP destab, GPR7 antag)
O=C(c1ccco1)N1CCN(S(=O)(=O)c2ccc(S(=O)(=O)NC3CCCCC3)cc2)CC1	none (no result: GPR7 antag) | MCHR1 antagonist inactive
Cc1cc(C)nc(/N=C(\N)Nc2ccc(SC(F)F)cc2)n1	GPR7 antag 64 | GPR7 antag cf 68 | MCHR1 antagonist 78 | CHT activ conf 46 | HEK293 MP dye -49
Cc1nn(-c2ccccc2)c(N)c1Sc1ccc([N+](=O)[O-])cc1	CHT allo act 6.9, GPR7 antag 23 | GPR7 antag cf 33 | MCHR1 antagonist 55 | CHT activ conf 36 | HEK293 MP dye inactive
Cn1cc(S(=O)(=O)NC[C@H]2O[C@@H](n3ccc(=O)[nH]c3=O)[C@H](O)[C@@H]2O)cn1	none (no result: T cell modulator, CHT allo act, pCIP destab, CHT block, GPR7 antag)
CC1(C)CC(=O)C2=C(C1)OC1=C(C(=O)CC(C)(C)C1)C2c1ccccc1Cl	none (no result: T cell modulator, CHT allo act, pCIP destab, CHT block, GPR7 antag)
O=C(Cc1cccs1)N(Cc1ccco1)C1(C(=O)NC2CCCCC2)CCCCC1	GPR7 antag 44 | GPR7 antag cf 47 | MCHR1 antagonist 52 | CHT activ conf 55 | HEK293 MP dye inactive
COc1ccc(NC(=O)CN2C(=O)NC(C)(Cc3ccc(OC)c(OC)c3)C2=O)cc1 (centres undefined)	none (no result: T cell modulator, CHT allo act, pCIP destab, CHT block, GPR7 antag)
COc1ccccc1N1CCN(C(=O)/C=C/c2ccc(C)cc2)CC1	none
COc1ccc(-c2c[n+]3c(n2-c2ccc(C)cc2)CCCCC3)cc1	CHT allo act 12, GPR7 antag 25 | GPR7 antag cf 47 | MCHR1 antagonist 38 | CHT activ conf 13 | HEK293 MP dye inactive
